Data taken from PMC4495880 (Biochemical pharmacology, 2010).
Where two headings read alike, the source gives them in different places.

How the values were obtained:
[1] = Protease inhibitors blocking BNP inactivation by human kidney membranes; type: biochemical; conditions: for effect on BNP inactivation: human membranes, data not shown; for effect of inhibitor on inactivation of rat BNP1-32 by human kidney membranes: 45 min, N = 8
[2] = Protease inhibitors blocking BNP inactivation by rat kidney membranes; type: biochemical; conditions: 40 μg rat kidney membranes, 45 min; cGMP bioassay; N = 8
[3] = cited from earlier work
[4] = Proteolysis bioassay: inactivation of BNP by human kidney membranes; type: in vitro ADME; conditions: 40 μg human kidney membranes, 45 min, 37°C; cGMP bioassay; mean, N = 8
Method in brief: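 Rat BNP_1-32 incubated 45 min at 37°C with 40 μg crude human kidney membranes (diluted to 2 mg/ml in 50 mM Tris-HCl pH 7.5, 20% glycerol, 50 mM NaF). Stopped with 0.5 N perchloric acid, boiled 10 min, neutralised. Residual activity was read as cGMP (RIA) in serum-starved HEK293 cells expressing rat (1 min) or human (3 min) GC-A, with 1 mM IBMX. Remaining peptide was fitted to an untreated-peptide standard curve and expressed as % of peptide-only. Mean ± SEM, N = 8.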

[5] = Proteolysis bioassay: inactivation of BNP by rat kidney membranes; type: in vitro ADME; conditions: 40 μg rat kidney membranes, 45 min, 37°C; cGMP bioassay; mean, N = 4
Method in brief: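 Human BNP_1-32 exposed to 40 μg crude rat kidney membranes (Tris-HCl pH 7.5/glycerol/NaF buffer, 2 mg/ml) for 45 min at 37°C. Perchloric acid stop, 10 min boil, NaOH neutralisation. Aliquot in DMEM, 25 mM HEPES pH 7.4, 1 mM IBMX applied to HEK293 cells stably expressing GC-A (rat receptor 1 min, human 3 min). cGMP by radioimmunoassay; peptide left derived from standard curve, % of starting peptide-only value. Mean ± SEM, N = 4.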

[6] = test system: recombinant human meprin A and NEP; type: in vitro ADME
[7] = 40 μg human kidney membranes, 37°C, cGMP bioassay

O=S(=O)(F)Cc1ccccc1 [PMSF]
effect on BNP inactivation [1]: neither had an effect

CC(=O)N[C@@H](CC(C)C)C(=O)N[C@@H](CC(C)C)C(=O)N[C@H](C=O)CCCNC(=N)N [leupeptin]
effect of inhibitor on inactivation of human BNP1-32 by human kidney membranes ([1]; 40 μg human kidney membranes, 20 min, 37°C, cGMP bioassay): completely blocked activity losses | effect of inhibitor on inactivation of rat BNP1-32 by human kidney membranes [1, 7]: blocked a portion of the activity loss | effect of inhibitor on inactivation of rat BNP1-32 by rat kidney membranes [2]: had no effect

CC(C)C[C@H](NP(=O)(O)O[C@@H]1O[C@@H](C)[C@H](O)[C@@H](O)[C@H]1O)C(=O)N[C@@H](Cc1c[nH]c2ccccc12)C(=O)O [phosphoramidon]
effect of inhibitor on inactivation of rat BNP1-32 by human kidney membranes [1, 7]: blocked a portion of the activity loss

Atrial natriuretic peptide [ANP]
half-life [3]: ~ 2 min

CNP: natriuretic peptide, best substrate for NEP
half-life ([3]; in vivo): ~ 2 min

Rat B-type natriuretic peptide 1–32 (SQDSAFRIQERLRNSKMAHSSSCFGQKIDRIG; Brain natriuretic peptide 45; UniProt P13205 77-108, looked up, fragment) [rat BNP1-32]
bioactivity lost [4]: More than 75%

aprotinin
effect on BNP inactivation [1]: neither had an effect

human B-type natriuretic peptide [human BNP1-32]
initial bioactivity lost [5]: 48% | additional loss of activity on longer incubation with purified enzymes [6]: did not result in any additional loss | additional loss of activity on sequential addition of the enzymes [6]: did not result in any additional loss | half-life [3]: ~ 20 min
